Screening results from PubChem.
Shown are actives, neighbours in structure and some others; about 3.5% of the full set was active somewhere.
Cneo AK release: causes C. neoformans cell lysis | lysis activity, % at 15 µM | adenylate kinase release luminescence, 4 h; normalised: neutral wells 0, clomiphene wells 100 | 360,000 compounds, 0.2% hits | AID 651654;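 active = mean lysis activity across replicates of at least 80%, whatever share of replicates individually reach that level; inactive = mean lysis activity below 80%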
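Signal: Adenylate kinase release luminescence | Assay system: Log-phase Cryptococcus neoformans yeast cells | Input: Cells at 5 × 10^6 per mL | Buffer or medium: Fresh YPD growth medium | Compound: Single dose | Schedule: Static 4 h at 37 °C with compound, 1 h detection | Controls: Clomiphene | Read-out: Luminescence rise reflecting yeast cell lysis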
FGF22 binding: shifts melting point of recombinant human FGF22 | Q9HCT0 | recombinant FGF22 thermal shift, SYPRO orange fluorescence; percent of sucrose octasulfate shift, DMSO zero | activity (Tm shift, normalised), % at 9.99 µM | 340,000 compounds, 1.5% hits;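 active = mean Tm shift, scaled 0 neutral to 100 positive control, at about 1.3% or above, every replicate too, limit read from the data; inconclusive = no clear call, values can overlap the other calls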
Target sequence (Q9HCT0 whole entry, looked up): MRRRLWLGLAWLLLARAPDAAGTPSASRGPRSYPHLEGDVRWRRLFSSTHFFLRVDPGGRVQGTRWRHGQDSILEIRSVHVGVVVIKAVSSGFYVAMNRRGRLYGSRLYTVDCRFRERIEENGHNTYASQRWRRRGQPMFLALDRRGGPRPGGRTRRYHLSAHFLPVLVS
Env fusion inh: inhibitors of HIV Env-mediated cell fusion; HeLa-JRFL Env/CEM21 cell fusion, luciferase; AID 651610; 360,000 compounds, 1.1% hits; inhibition, % at 12.3 µM;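 active = mean replicate inhibition score of at least 50 and every replicate individually at or above 50; inconclusive = only one of the two criteria met; inactive = mean below 50 and not all replicates reaching 50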;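 note: 0% = plate neutral controls and 100% = maraviroc near 300 nM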
rRNA inh HTS: selective bacterial rRNA inhibition in E. coli. E. coli WT GFP vs humanized-ribosome RFP mutants, fluorescence, 24 h; stronger effect = lower value; DMSO median 0, no signal -100. GFP signal change (wild-type ribosome), % (test concentration not listed). 350,000 compounds, 1.6% hits;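 active = significant combined selectivity score with lowered wild-type GFP, culture density cut under 30%, mutant RFP and density less affected; inactive = any of these conditions unmet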
PGC1a acetyl inh: modulators of PGC1a acetylation. U2OS PGC1a acetylation, AlphaScreen anti-acetyl-lysine; with virally co-expressed GCN5 acetyltransferase. inhibition, % at 15.6 µM. 350,000 compounds, 0.17% hits. AID 651687;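 active = every replicate shows inhibition of at least 40%; inconclusive = mean inhibition at least 40% but some replicate below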;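 note: 0% = neutral control wells and 100% = positive control wells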
ERAP1 inh: inhibitors of human ERAP1 aminopeptidase; 340,000 compounds, 0.15% hits; AID 652197; recombinant ERAP1, Leu-AMC fluorescence, 60 min; inhibition, % at 10.7 µM;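 active = mean replicate inhibition of at least 30%, or all replicates individually reaching that 30% level; inactive = mean below 30% and not every replicate reaching it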;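 note: 0% = neutral control wells and 100% = L-leucinethiol positive control wells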
Numbers without * were called inactive; ? = inconclusive; . = no result shown; ! = not confirmed by another sample; [ ] = dose if it differs, or a comment.

SMILES	Cneo AK release	FGF22 binding	Env fusion inh	rRNA inh HTS	PGC1a acetyl inh	ERAP1 inh
C[n+]1c(-c2ccccc2)cc2c(=Cc3ccccc3)c3ccccc3n21	.	-1	46	-43	.	4
Cn1cc(/C=C/c2cc[n+](C)cc2)c2cc(F)ccc21	0	.	.	64	-1	66*
CC1CN(C(=O)c2ccccc2Nc2ccc(SC(F)F)cc2)CC(C)O1 (stereo unspecified)	-1	44*	-13	6	-4	-3
CCC(=O)c1ccc(OCCn2cncn2)cc1	8	.	16	.	5	.
COc1cccc(N2CCN(C(=O)c3ccc(CS(=O)Cc4ccccc4Cl)o3)CC2)c1 (stereo unspecified)	-2	0	-3	-31*	-3	1
O=C1CC(c2ccccc2)NC(=S)N1 (stereo unspecified)	0	0	20	7	.	3
NS(=O)(=O)c1ccc(CCNC(=O)c2cc(-c3ccccn3)nc3ccc(Br)cc23)cc1	.	43*	18	24	-1	1
COc1ccc(-c2nn(-c3ccccc3)cc2C(=O)OCC(=O)c2ccc(C)c([N+](=O)[O-])c2)cc1	.	43*	-10	.	-6	-4
CC(=O)N[C@@H](Cc1ccc(OC(F)(F)F)cc1)C(=O)O	.	0	-3	12	1	0
CC(=O)C1=C(O)C(=O)N(CCCn2ccnc2)C1c1ccc(Br)cc1 (stereo unspecified)	-1	43*	8	10	4	1
CC(C)(C)OC(=O)NCCCCCNC(=O)c1[nH]cnc1C(=O)Nc1cc(Br)ccc1F	-2	41	6	6	5	9
Cc1noc(C)c1S(=O)(=O)Nc1ccc2c(c1)C(=O)N([C@@H](C)CO)C[C@@H](C)[C@H](CN(C)S(=O)(=O)c1cn(C)cn1)OCCCC[C@@H](C)O2	2	34*	-1[16.7 µM]	2	-8	1
O=C(Nc1ccc(C(F)(F)F)cc1)N1C[C@@H]2N[C@H](C1)C2c1ccc(-c2cccc(F)c2)cc1 (stereo partly specified)	.	.	.	-58	62*!	-4
O=C1[C@H](Cc2ccccc2)NCCCC[C@@H](c2ccc(Cl)cc2)N1Cc1ccc(Cl)cc1	18	-1	-19	8	-1	1
COc1ccccc1N1CCN(c2nc(C)nc3c2oc2ccccc23)CC1	11	.	63*	.	-7	.
O=C(NC(CC1CCCCC1)C(=O)O)c1ccccc1 (stereo unspecified)	-1	44*	.	11	2	5
CC(C)Cn1c(=O)c(C(=O)Nc2ccncc2)c(O)c2ccccc21	-2	0	2	-26*	6	3
COc1ccc(S(=O)(=O)N(C)C[C@H]2Oc3ccc(NS(=O)(=O)c4ccc(Cl)cc4)cc3CC(=O)N([C@@H](C)CO)C[C@H]2C)cc1	2	0	-6[16.7 µM]	-1	-9	.
CN(C)CCCN(C(=O)c1ccc2c(c1)OCCO2)c1nc2ccc(Cl)cc2s1	0	0	.	-46*	.	-4
COc1ccccc1CN(C)CC(=O)Nc1ccc(Cl)cc1C(F)(F)F	.	0	2	-34*	.	4
O=C(O)c1cccc(S(=O)(=O)N(Cc2ccccc2)c2ccc(Cl)cc2)c1	-1	0	3	-44*	-1	0
CCOc1ccc(CNC(=S)NCc2ccc(OCC)cc2)cc1	.	0	13	14	.	3
Cc1cc(C(=O)Nc2cccc3c2O[C@@H](CN(C)C)[C@@H](C)CN([C@@H](C)CO)C3=O)n(C)n1	77	-1	19[16.7 µM]	-4	-1	2
COC(=O)c1c(C)[nH]c(C(=O)C(C)OC(=O)C2CC(=O)N(CCc3ccccc3)C2)c1C (stereo unspecified)	0	0	19	.	1	-2
CN(C)/C=C(\C=O)c1c(Cl)cccc1Cl	.	0	30	9	.	1
SMILES	Cneo AK release	FGF22 binding	Env fusion inh	rRNA inh HTS	PGC1a acetyl inh	ERAP1 inh
COCCC(=O)N1CCC(Oc2ccc(C(=O)N3C[C@@H](C)O[C@@H](C)C3)cc2)CC1	0	0	-13	.	8	-8
CCCNC(=O)Nc1ccc2c(c1)C(=O)N(C)[C@H]1CC[C@@H](CC(=O)NC)O[C@@H]1CO2	1	0	-24[16.7 µM]	3	14	.
Cc1ccc(C)c(CNc2ccc(S(=O)(=O)N3CCCCC3)cc2)c1	0	0	76*	3	-28	1
O=C1NC(=S)SC1=Cc1ccccc1C(=O)O	0	1.6*	-24	.	-10	-10
O=C(C1CCCCC1)N1CCC(O)(c2ccc(Cl)cc2)CC1	3	.	.	.	.	.
Cc1ccc(SC(C)C(=O)Nc2ncn[nH]2)cc1 (stereo unspecified)	-2	0	13	11	-5	2
CCCNC(=O)C[C@H]1CC[C@H]2[C@@H](COC[C@@H](O)CN2S(=O)(=O)c2ccccc2F)O1	4	0	.	-1	-5	-3
CN1CCN(C(=O)C[C@@H]2C[C@@H]3c4cc(NC(=O)Cc5ccncc5)ccc4O[C@@H]3[C@H](CO)O2)CC1	-3	1	-3[16.7 µM]	2	1	-6
COc1cc(OC)cc(C(=O)OCC(=O)NCc2ccc3c(c2)OCO3)c1	.	44*	13	-3	.	0
CN(CC(=O)Nc1c(Cl)cccc1Cl)C(=O)CCc1nc2sc3c(c2c(=O)[nH]1)CCCC3	.	0	-83	2	-1	1
CC(=O)c1cc2c(cc1NC(=O)CSc1ncccn1)OCO2	-1	0	18	5	.	-2
C[C@H]1CCCCO[C@H](CN(C)C(=O)Nc2ccc(C(F)(F)F)cc2)[C@@H](C)CN([C@@H](C)CO)C(=O)c2cc(NS(=O)(=O)c3ccccc3)ccc2O1	-8	0	78*[16.7 µM]	0	13	-6
Cc1ncc(CO)c(/C=N/NC(=O)c2ccc(O)cc2)c1O	.	.	4	.	-1	.
N#CC(C(=S)Nc1ccccc1)c1nc2ccccc2[nH]1 (stereo unspecified)	0	0	5	-38*	-15	3
CN(C)CC(=O)N1CCCCN2[C@H](CO)[C@H](c3ccc(-c4cccc(C(=O)N(C)C)c4)cc3)[C@H]2C1	-5	.	.	4	5	.
Cc1ccc(Oc2c(CO)c(-c3ccccc3)nn2C)cc1	.	0	4	-24*	-3	-2
CC(/C=C1\SC(=S)N(CCC(=O)Nc2ccc(O)cc2)C1=O)=C\c1ccccc1	7	.	7	-8	.	2
Cn1cnc(C(=O)NCc2ccccc2)c1C(=O)NCc1ccccc1	0	0	-13	-32*	-34	.
CCOC(=O)C1=CNS(=O)(=O)NC1CCc1ccccc1 (stereo unspecified)	2	0	13	-22*	.	1
NC(=O)C1CCN(S(=O)(=O)c2ccc3c(c2)OCCO3)CC1	.	0	-3	14	1	.
Cc1cc(=O)oc2c(CN3CCN(C)CC3)c(O)c(Cl)cc12	5	.	.	4	.	86*
COc1ccccc1C(c1nnnn1CS(=O)(=O)c1ccc(C)cc1)N1CCSCC1 (stereo unspecified)	2	.	.	.	0	.
CCCOc1ccc(/C=C/C(=O)O)cc1OC	0	0	7	5	62*	2
